From ChEMBL document CHEMBL1765005, “Small molecule antagonists of the urokinase (uPA): urokinase receptor (uPAR) interaction with high reported potencies show only weak effects in cell-based competition assays employing the native uPAR ligand” (Bioorg Med Chem, 2011)
pIC50: −log10 of the molar value. Calls of active or inactive are those of the source. The rule behind the calls is not given here. Residues, ends and D or L forms follow the SMILES beside them.

Columns and labels:
Format in all cases: cell-based
[1] = molecular target: T1, Urokinase-type plasminogen activator/surface receptor (Homo sapiens, UniProt P00749+Q03405); experiment: Inhibition of [125I]-labelled urokinase-type plasminogen activator binding to uPAR in human DU-145 cells by radioligand competition binding assay
[2] = molecular target: T1, Urokinase-type plasminogen activator/surface receptor; experiment: Inhibition of high molecular weight fluorescent labelled urokinase-type plasminogen activator binding to uPAR in PMA-stimulated human U937 cells at 100 uM preincubated for 30 mins by flow cytometry; conditions: U-937
In short: (§1)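 U-937 cells were stimulated with 100 nM PMA (final) for 7–8 h at 37 °C, then resuspended at 1 × 10⁶ cells/mL in cold PBS (1 mM CaCl₂, MgCl₂) with 0.1% BSA, pH 7.4. Cells were pre-incubated with antagonist on ice for 30 min, then given 40 nM Alexa-488-HMW-uPA. After washing, cell fluorescence was read by dual-colour flow cytometry as % of the no-compound control; mean ± SD, n = 3.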

[3] = molecular target: T1, Urokinase-type plasminogen activator/surface receptor; experiment: Inhibition of high molecular weight fluorescent labelled urokinase-type plasminogen activator binding to uPAR in PMA-stimulated human U937 cells at 10 uM preincubated for 30 mins by flow cytometry; conditions: U-937; in short: as §1
[4] = molecular target: T1, Urokinase-type plasminogen activator/surface receptor; experiment: Inhibition of high molecular weight fluorescent labelled urokinase-type plasminogen activator binding to uPAR in PMA-stimulated human U937 cells at 10 nM preincubated for 30 mins by flow cytometry; conditions: U-937; in short: as §1
[5] = molecular target: T1, Urokinase-type plasminogen activator/surface receptor; experiment: Inhibition of high molecular weight fluorescent labelled urokinase-type plasminogen activator binding to uPAR in PMA-stimulated human U937 cells at 100 nM preincubated for 30 mins by flow cytometry; conditions: U-937; in short: as §1

pIC50 [1]	inhibition [2]	inhibition [3]	inhibition [4] [%]	inhibition [5] [%]	Compound
9.10	inactive	inactive	–	–	CC(=O)N[C@@H](Cc1c[nH]c2ccccc12)C(=O)Nc1cccc(-c2ccc(C(=O)N[C@@H](Cc3ccccc3)C(=O)O)cc2)c1
–	50%	60%	–	–	C#CCNCC(=O)N(CC(=O)N(CC(N)=O)CC(=O)NC(c1ccc(OC)cc1)c1ccc(OC)cc1)c1ccc2ccccc2c1
–	–	–	80	90	N=C(N)NCCC[C@H](NC(=O)CNC(=O)[C@@H](N)CCC(=O)O)C(=O)CCl (HELM PEPTIDE1{E.G.R.[ClC[*:1]]}$$$$V2.0)
